Measurements published in publication PMC3498903 (Journal of medicinal chemistry, 2012).
Entries after “also recorded” stand apart in the source; their conditions may differ. Where a name gives a salt, the structure may show the parent alone. Read-outs that look alike come from different tables or passages of the source.

Legend:
HFF cells = experiment: In vitro toxicity assay on HFF host cells; format: cell-based, human; conditions: HFF used as host cells in the parasite assay
mice = experiment: In vivo toxicity in uninfected mice dosed orally; conditions: for Day of Death: Challenge None, B7 mice; for toxic effects on oral dosing (survival, well-being criteria): gavage daily for nine days, 100mg/kg
[1] = system: T. gondii TgGoatUS4 oocysts; experiment: Mouse model of T. gondii oocyst infection, TgGoatUS4 oocysts; format: in vivo, Toxoplasma gondii; conditions: 25 or 100 mg/kg, versus untreated infected mice
Summary of the method: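 Mice, 5 per group, were challenged orally with TgGoatUS4 oocysts that had been sporulated in 2% sulfuric acid and neutralised with 3.3% NaOH. Test compound was given at 100 or 25 mg/kg as a 1 mL suspension by oral gavage in 1% DMSO/5% PEG 400/94% of 0.5% CMC. Controls were compound-only and untreated infected mice. Survival was observed daily, with tachyzoites sought in tissue smears.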

[2] = system: THdhxgTRP tachyzoites transfected with pLK47; experiment: Insertional mutagenesis experiments: selection of resistant mutants; format: cell-based, Toxoplasma gondii; conditions: prolonged incubation (six weeks); data not shown
T. gondii tachyzoites = experiment: In vitro inhibition of T. gondii tachyzoites; format: cell-based, Toxoplasma gondii; conditions: for MIC50 / MIC90: T. gondii tachyzoites in vitro; for activity against T. gondii tachyzoites in words: in vitro, only MIC50 ≤ 1 μM considered active
[3] = system: P. falciparum D6 (CDC/Sierra Leone); experiment: Malaria SYBR Green I-based fluorescence; format: cell-based; conditions: Plasmodium falciparum, D6, 72 h, read-out: D6 IC50
P. falciparum TM91-C235 = experiment: Malaria SYBR Green I-based fluorescence; format: cell-based, Plasmodium falciparum; conditions: for IC50: Plasmodium falciparum, 72 h; for efficacy against TM91-C235 compared with D6: comparison of IC50 values of the two strains
RH-YFP tachyzoites = experiment: Determination of static or cidal effects on RH-YFP tachyzoites; format: cell-based, Toxoplasma gondii; conditions: 1 μM; for static or cidal effect: Conditions A-D, growth assessed at days 11, 17, 25; for duration of treatment giving a cidal effect: compound removed after treatment
[4] = Hydrolytic stability on incubation in THF and buffer; conditions: mixture of THF and buffer (pH 7.4 or pH 8.5); data not shown
T. gondii Me-49 oocysts = experiment: Mouse model of T. gondii oocyst infection, ME49 oocysts; format: in vivo, Toxoplasma gondii; conditions: 25 or 100 mg/kg, versus untreated infected mice
Summary of the method: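 […] female mice (~25 g), 5 per group. Each mouse received test compound at 100 or 25 mg/kg (2.5 or […], 1.0 mL) by oral gavage in 1% DMSO/5% PEG 400/94% of 0.5% CMC, with or without 100 acid-sporulated, NaOH-neutralised ME49 oocysts orally. Controls were compound-only and oocyst-only groups. Mice were observed daily for survival. Infection was confirmed by tachyzoites in tissue smears.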

Molecule: 2-((2,4-bis(trifluoromethyl)phenyl)carbamoyl)-4-chlorophenyl(2-hydrazinyl-2-oxoethyl) (methyl)carbamate hydrochloride [Compound 14b]
- Toxicity (HFF cells): >1000 nM
- Day of Death (mice; 25 mg/kg oral gavage): None
- Day of Death (mice; 100 mg/kg oral gavage): None
- toxic effects on oral dosing (survival, well-being criteria) (mice): all mice were alive and appeared healthy
- increased survival [1]: 1 days
- growth of insertional mutant parasites in the presence of compound [2]: No parasite growth

Molecule: 5-chloro-2-hydroxy-N-(3,4,5-trimethoxyphenyl)benzamide [Compound 3q]
- MIC50 (T. gondii tachyzoites): >1 µM
- MIC90 (T. gondii tachyzoites): >1 µM
- activity against T. gondii tachyzoites in words (T. gondii tachyzoites): devoid of activity; also recorded: inactive

Molecule: 5-chloro-2-hydroxy-N-(5-methoxy-2-methylphenyl)benzamide [Compound 3x]
- MIC50 (T. gondii tachyzoites): >1 µM
- MIC90 (T. gondii tachyzoites): >1 µM

Molecule: 5-chloro-N-(3-cyano-4-fluorophenyl)-2-hydroxybenzamide [Compound 3t]
- MIC50 (T. gondii tachyzoites): >1 µM
- MIC90 (T. gondii tachyzoites): >1 µM

Molecule: CCN(CC)CCCC(C)Nc1ccnc2cc(Cl)ccc12 (stereo not drawn) [Chloroquine, reference compound]
- IC50 [3]: 7 nM
- IC50 (P. falciparum TM91-C235; read-out: C235 IC50): 89 nM

Molecule: CC(C)(C)c1cccc(NC(=O)c2cc(Cl)ccc2O)c1 [Compound 3i, N-(3-tert-butylphenyl)-5-chloro-2-hydroxybenzamide]
- activity against T. gondii tachyzoites in words (T. gondii tachyzoites): much more active than 3l
- Toxicity (HFF cells): >1000 nM
- IC50 (P. falciparum TM91-C235; read-out: C235 IC50, multi-drug resistant strain TM91-C235, 72 hours): > 6500 nM
- efficacy against TM91-C235 compared with D6 (P. falciparum TM91-C235): two-fold higher IC50
- static or cidal effect (RH-YFP tachyzoites): parasitostatic; also recorded: static effect
- growth of insertional mutant parasites in the presence of compound [2]: No parasite growth

Molecule: O=C(Nc1cc(C(F)(F)F)cc(C(F)(F)F)c1)c1cc(Cl)ccc1O [Compound 3j]
- activity against T. gondii tachyzoites in words (T. gondii tachyzoites): promising activity
- Toxicity (HFF cells): >1000 nM
- efficacy against TM91-C235 compared with D6 (P. falciparum TM91-C235): equally effective
- static or cidal effect (RH-YFP tachyzoites): parasitocidal; also recorded: cidal
- duration of treatment giving a cidal effect (RH-YFP tachyzoites): cidal effect after four days of treatment
- growth of insertional mutant parasites in the presence of compound [2]: No parasite growth

Molecule: O=C(Nc1ccc([N+](=O)[O-])cc1Cl)c1ccccc1O [Compound 3k, N-(2-chloro-4-nitrophenyl)-2-hydroxybenzamide]
- activity against T. gondii tachyzoites in words (T. gondii tachyzoites): eliminated activity altogether

Molecule: COc1ccc(NC(=O)c2cc(Cl)ccc2O)cc1OC [Compound 3v, 5-chloro-N-(3,4-dimethoxyphenyl)-2-hydroxybenzamide]
- activity against T. gondii tachyzoites in words (T. gondii tachyzoites): devoid of activity

Molecule: O=C(Nc1cccc(OC(F)F)c1)c1cc(Cl)ccc1O [Compound 3z, 5-chloro-N-(3-(difluoromethoxy)phenyl)-2-hydroxybenzamide]
- MIC50 (T. gondii tachyzoites): >1 µM
- MIC90 (T. gondii tachyzoites): >1 µM

Molecule: Nc1ccc(NC(=O)c2cc(Cl)ccc2O)c(Cl)c1 [Compound 5, N-(4-amino-2-chlorophenyl)-5-chloro-2-hydroxybenzamide hydrochloride]
- activity against T. gondii tachyzoites in words (T. gondii tachyzoites): all activity was lost; also recorded: destroyed

Molecule: O=C(Oc1ccc(Cl)cc1C(=O)Nc1ccc([N+](=O)[O-])cc1Cl)c1ccccc1 [Compound 7a, 4-chloro-2-((2-chloro-4-nitrophenyl)carbamoyl)phenyl benzoate]
- activity against T. gondii tachyzoites in words (T. gondii tachyzoites): apparent increase in potency over 4
- Toxicity (HFF cells): >1000 nM
- efficacy against TM91-C235 compared with D6 (P. falciparum TM91-C235): equally effective
- static or cidal effect (RH-YFP tachyzoites): parasitocidal; also recorded: cidal
- duration of treatment giving a cidal effect (RH-YFP tachyzoites): cidal effect after four days of treatment
- growth of insertional mutant parasites in the presence of compound [2]: No parasite growth
- stability against hydrolysis [4]: hydrolytically labile

Molecule: COC(=O)[C@@H]1CCCN1C(=O)Oc1ccc(Cl)cc1C(=O)Nc1ccc([N+](=O)[O-])cc1Cl [Compound 7b, (S)-1-(4-chloro-2-((2-chloro-4-nitrophenyl)carbamoyl)phenyl) 2-methyl pyrrolidine-1,2-dicarboxylate]
- stability against hydrolysis [4]: much more stable against hydrolysis

Molecule: O=C(Nc1ccc([N+](=O)[O-])cc1Cl)c1cc(Cl)ccc1OC(=O)N1CCOCC1 [Compound 7c, 4-chloro-2-((2-chloro-4-nitrophenyl)carbamoyl)phenyl morpholine-4-carboxylate]
- activity against T. gondii tachyzoites in words (T. gondii tachyzoites): devoid of activity
- stability against hydrolysis [4]: much more stable against hydrolysis

Molecule: CN1CCN(C(=O)Oc2ccc(Cl)cc2C(=O)Nc2ccc([N+](=O)[O-])cc2Cl)CC1 [Compound 7d, 4-chloro-2-((2-chloro-4-nitrophenyl)carbamoyl)phenyl 4-methylpiperazine-1-carboxylate]
- activity against T. gondii tachyzoites in words (T. gondii tachyzoites): modest activity; also recorded: devoid of activity
- stability against hydrolysis [4]: much more stable against hydrolysis

Molecule: CN(CC(=O)NN)C(=O)Oc1ccc(Cl)cc1C(=O)Nc1ccc([N+](=O)[O-])cc1Cl.Cl [Compound 14a, 4-chloro-2-((2-chloro-4-nitrophenyl)carbamoyl)phenyl (2-hydrazinyl-2-oxoethyl)(methyl) carbamate hydrochloride]
- Toxicity (HFF cells): >1000 nM
- efficacy against TM91-C235 compared with D6 (P. falciparum TM91-C235): equally effective
- static or cidal effect (RH-YFP tachyzoites): cidal
- duration of treatment giving a cidal effect (RH-YFP tachyzoites): cidal effect after ten days of treatment
- Day of Death (mice; 25 mg/kg oral gavage): None
- Day of Death (mice; 100 mg/kg oral gavage): None
- toxic effects on oral dosing (survival, well-being criteria) (mice): all mice were alive and appeared healthy
- increased survival (T. gondii Me-49 oocysts): 1 days

Molecule: N-(2,3-dihydrobenzo[b][1,4]dioxin-6-yl)-2-hydroxybenzamide [Compound 3ab]
- MIC50 (T. gondii tachyzoites): >1 µM
- MIC90 (T. gondii tachyzoites): >1 µM
- activity against T. gondii tachyzoites in words (T. gondii tachyzoites): devoid of activity; also recorded: inactive

Molecule: N-(2,4-dichlorophenyl)-5-chloro-2-hydroxybenzamide [Compound 3n]
- activity against T. gondii tachyzoites in words (T. gondii tachyzoites): slight activity; also recorded: active

Molecule: N-(2,4-difluorophenyl)-5-chloro-2-hydroxybenzamide [Compound 3o]
- MIC50 (T. gondii tachyzoites): >1 µM
- MIC90 (T. gondii tachyzoites): >1 µM
- activity against T. gondii tachyzoites in words (T. gondii tachyzoites): inactive

Molecule: N-(2-chloro-5-nitrophenyl)-5-methyl-2-hydroxybenzamide [Compound 3m]
- activity against T. gondii tachyzoites in words (T. gondii tachyzoites): decreased potency; also recorded: inactive; also recorded: about one-half as active as 4
